ChEMBL document CHEMBL5696442, “Discovery of type II inhibitors of TGFβ-activated kinase 1 (TAK1) and mitogen-activated protein kinase kinase kinase kinase 2 (MAP4K2)” (J Med Chem, 2015)

Key:
Type in all cases: cell-based
[1] = molecular target: T1, Ephrin type-B receptor 4 (Homo sapiens) (UniProt P54760); assay: Inhibition of EphB4 ACT labeling site in human A-375 cells at 5 uM by KiNativ Profiling analysis relative to control
T1 sequence (whole entry): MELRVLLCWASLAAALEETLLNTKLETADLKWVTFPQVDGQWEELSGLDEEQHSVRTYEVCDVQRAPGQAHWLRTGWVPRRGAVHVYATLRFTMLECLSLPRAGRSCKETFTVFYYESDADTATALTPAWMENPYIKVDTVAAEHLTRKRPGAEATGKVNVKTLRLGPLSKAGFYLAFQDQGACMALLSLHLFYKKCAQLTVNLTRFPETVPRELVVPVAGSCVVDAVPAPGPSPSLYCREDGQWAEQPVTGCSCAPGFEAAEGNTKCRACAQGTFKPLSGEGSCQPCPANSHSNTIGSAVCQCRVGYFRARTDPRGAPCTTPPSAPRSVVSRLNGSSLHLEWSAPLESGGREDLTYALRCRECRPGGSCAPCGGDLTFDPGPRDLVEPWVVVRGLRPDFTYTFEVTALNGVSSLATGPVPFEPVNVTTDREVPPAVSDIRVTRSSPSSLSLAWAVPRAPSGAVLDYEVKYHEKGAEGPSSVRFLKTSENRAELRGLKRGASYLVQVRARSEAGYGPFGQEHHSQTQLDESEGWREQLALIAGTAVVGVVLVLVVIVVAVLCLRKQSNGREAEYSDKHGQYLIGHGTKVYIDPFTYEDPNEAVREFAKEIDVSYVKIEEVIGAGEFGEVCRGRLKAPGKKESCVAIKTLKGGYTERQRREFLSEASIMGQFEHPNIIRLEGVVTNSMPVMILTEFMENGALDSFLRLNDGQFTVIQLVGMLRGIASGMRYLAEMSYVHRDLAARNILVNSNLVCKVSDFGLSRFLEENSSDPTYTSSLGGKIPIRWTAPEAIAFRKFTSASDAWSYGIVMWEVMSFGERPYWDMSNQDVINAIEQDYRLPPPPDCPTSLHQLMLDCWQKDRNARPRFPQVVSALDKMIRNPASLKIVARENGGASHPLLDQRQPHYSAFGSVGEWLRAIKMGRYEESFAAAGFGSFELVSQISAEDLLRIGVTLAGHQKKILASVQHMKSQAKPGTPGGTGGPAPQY
Outline: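 Live A375 melanoma cells were treated with compound at 0.5 or 5 μM, then lysed. Lysates were labeled with a lysine-reactive ATP or ADP-biotin probe. The read-out was protection of each kinase probe-labeling site from labeling, relative to control.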

[2] = molecular target: Serine/threonine-protein kinase 10 (Homo sapiens) (UniProt O94804); assay: Inhibition of LOK Lys1 labeling site in human A-375 cells at 0.5 uM by KiNativ Profiling analysis relative to control
[3] = molecular target: Cyclin-dependent kinase 18 (Homo sapiens) (UniProt Q07002); assay: Inhibition of PCTAIRE3 Lys1 labeling site harbouring SKLTENLVALKEIRLEHEEGAPCTAIR in human A-375 cells at 5 uM by KiNativ Profiling analysis relative to control
Outline: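 Live A375 melanoma cells were treated with compound at 5 or 0.5 μM, then lysed. Lysates were labeled with a lysine-reactive ATP or ADP-biotin probe. Read-out was the compound's protection of kinase labeling sites from probe labeling (KiNativ).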

[4] = molecular target: T2, Serine/threonine-protein kinase TAO3 (Homo sapiens) (UniProt Q9H2K8); assay: Inhibition of TAO3 Lys2 labeling site in human A-375 cells at 0.5 uM by KiNativ Profiling analysis relative to control
T2 sequence (whole entry): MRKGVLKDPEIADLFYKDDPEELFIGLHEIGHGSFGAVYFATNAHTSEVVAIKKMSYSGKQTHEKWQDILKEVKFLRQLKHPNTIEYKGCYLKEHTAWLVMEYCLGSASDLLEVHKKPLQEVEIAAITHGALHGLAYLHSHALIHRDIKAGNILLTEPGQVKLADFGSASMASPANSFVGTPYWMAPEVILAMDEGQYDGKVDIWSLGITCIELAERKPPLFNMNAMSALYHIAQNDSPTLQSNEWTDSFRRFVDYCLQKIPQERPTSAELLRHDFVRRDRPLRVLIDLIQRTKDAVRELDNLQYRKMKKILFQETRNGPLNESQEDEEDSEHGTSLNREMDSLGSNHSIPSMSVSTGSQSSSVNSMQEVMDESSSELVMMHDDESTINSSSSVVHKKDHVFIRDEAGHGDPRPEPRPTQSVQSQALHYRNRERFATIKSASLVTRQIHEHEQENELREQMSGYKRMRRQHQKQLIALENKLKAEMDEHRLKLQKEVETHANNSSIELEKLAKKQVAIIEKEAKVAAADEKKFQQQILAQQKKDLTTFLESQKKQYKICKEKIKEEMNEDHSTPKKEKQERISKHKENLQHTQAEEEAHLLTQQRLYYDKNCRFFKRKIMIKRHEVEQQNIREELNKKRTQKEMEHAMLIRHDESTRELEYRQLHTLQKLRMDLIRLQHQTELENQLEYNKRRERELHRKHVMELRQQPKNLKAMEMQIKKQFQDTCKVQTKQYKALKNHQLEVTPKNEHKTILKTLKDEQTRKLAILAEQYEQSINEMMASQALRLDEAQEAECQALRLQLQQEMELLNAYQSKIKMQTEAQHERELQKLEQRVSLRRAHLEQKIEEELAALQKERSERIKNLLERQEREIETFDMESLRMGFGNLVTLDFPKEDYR

[5] = molecular target: T3, Phosphatidylinositol 5-phosphate 4-kinase type-2 gamma (Homo sapiens) (UniProt Q8TBX8); assay: Inhibition of PIP4K2C ATP labeling site harbouring VKELPTLKDMDFLNK in human A-375 cells at 0.05 uM by KiNativ Profiling analysis relative to control
T3 sequence (whole entry): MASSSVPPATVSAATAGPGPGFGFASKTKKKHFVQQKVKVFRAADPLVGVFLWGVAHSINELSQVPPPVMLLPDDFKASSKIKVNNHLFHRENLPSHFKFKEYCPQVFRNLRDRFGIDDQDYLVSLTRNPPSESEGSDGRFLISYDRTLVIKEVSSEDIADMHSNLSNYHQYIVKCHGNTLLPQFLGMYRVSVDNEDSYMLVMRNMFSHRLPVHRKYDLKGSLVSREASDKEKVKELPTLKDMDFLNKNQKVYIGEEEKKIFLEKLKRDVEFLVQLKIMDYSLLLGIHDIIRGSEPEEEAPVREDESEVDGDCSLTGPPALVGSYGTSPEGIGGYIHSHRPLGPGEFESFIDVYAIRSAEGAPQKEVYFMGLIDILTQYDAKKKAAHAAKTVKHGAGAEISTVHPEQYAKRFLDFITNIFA

[6] = molecular target: Serine/threonine-protein kinase WNK1 (Homo sapiens) (UniProt Q9H4A3); assay: Inhibition of Wnk1 ACT labeling site in human A-375 cells at 0.05 uM by KiNativ Profiling analysis relative to control
Serine/threonine-protein kinase WNK1 (Homo sapiens), sequence (Q9H4A3 whole entry, looked up): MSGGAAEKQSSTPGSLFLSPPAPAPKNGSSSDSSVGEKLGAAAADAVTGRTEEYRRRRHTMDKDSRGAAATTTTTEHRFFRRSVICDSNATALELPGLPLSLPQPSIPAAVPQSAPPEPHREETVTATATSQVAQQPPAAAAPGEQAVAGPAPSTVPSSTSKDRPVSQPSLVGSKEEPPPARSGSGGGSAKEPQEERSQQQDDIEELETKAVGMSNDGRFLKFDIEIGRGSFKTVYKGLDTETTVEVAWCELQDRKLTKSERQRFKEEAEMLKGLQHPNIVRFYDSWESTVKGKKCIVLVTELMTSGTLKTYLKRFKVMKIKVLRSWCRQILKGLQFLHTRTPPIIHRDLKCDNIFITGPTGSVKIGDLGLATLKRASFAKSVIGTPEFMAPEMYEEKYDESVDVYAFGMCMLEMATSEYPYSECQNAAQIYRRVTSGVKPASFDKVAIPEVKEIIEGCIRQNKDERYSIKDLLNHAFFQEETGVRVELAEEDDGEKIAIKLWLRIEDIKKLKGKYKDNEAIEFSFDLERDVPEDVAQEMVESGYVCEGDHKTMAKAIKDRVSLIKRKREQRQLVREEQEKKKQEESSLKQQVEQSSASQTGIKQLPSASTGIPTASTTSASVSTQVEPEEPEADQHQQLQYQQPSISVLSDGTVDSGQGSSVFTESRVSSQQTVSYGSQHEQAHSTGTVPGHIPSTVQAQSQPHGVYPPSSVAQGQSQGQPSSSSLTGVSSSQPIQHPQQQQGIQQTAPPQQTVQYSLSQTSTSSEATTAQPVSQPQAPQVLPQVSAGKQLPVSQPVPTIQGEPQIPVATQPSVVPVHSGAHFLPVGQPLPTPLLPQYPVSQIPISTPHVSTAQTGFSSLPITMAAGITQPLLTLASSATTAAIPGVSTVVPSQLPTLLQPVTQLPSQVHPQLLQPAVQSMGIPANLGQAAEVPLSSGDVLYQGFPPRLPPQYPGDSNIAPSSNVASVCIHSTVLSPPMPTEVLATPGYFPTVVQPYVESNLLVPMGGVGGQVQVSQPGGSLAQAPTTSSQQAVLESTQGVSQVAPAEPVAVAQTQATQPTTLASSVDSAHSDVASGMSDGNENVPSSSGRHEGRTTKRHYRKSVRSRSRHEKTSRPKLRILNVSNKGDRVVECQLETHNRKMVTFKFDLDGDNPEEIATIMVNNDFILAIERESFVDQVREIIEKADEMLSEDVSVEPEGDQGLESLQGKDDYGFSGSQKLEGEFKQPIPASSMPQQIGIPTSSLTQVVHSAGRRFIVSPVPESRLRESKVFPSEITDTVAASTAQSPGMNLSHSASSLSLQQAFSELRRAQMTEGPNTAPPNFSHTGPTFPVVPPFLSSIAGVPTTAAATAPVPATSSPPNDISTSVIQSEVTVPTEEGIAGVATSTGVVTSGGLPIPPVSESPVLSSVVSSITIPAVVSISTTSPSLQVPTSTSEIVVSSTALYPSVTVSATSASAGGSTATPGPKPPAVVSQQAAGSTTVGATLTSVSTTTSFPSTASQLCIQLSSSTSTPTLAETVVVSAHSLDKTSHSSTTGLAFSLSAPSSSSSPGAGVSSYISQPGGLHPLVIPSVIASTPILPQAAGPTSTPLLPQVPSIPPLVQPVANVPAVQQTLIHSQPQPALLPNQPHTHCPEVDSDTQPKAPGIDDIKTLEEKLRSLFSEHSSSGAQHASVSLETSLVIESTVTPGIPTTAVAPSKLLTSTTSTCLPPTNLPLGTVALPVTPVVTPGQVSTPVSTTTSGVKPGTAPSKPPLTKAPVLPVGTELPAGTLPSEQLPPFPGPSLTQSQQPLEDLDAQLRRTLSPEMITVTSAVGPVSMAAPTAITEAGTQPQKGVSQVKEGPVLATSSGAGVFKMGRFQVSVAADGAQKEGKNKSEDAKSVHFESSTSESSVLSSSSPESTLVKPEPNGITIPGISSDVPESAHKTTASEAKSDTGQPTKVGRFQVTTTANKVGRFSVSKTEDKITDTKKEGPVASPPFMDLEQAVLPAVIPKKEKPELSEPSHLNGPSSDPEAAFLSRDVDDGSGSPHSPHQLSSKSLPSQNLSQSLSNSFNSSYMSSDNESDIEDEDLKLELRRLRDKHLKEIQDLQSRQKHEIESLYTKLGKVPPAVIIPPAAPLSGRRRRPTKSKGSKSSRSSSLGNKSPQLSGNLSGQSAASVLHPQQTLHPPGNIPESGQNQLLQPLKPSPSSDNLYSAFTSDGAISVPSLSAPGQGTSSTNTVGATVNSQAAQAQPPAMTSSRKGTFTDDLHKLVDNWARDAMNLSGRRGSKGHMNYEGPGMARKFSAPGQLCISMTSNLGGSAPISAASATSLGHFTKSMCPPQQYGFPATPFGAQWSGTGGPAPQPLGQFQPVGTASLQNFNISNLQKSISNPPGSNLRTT

Cyclin-dependent kinase 18 (Homo sapiens), sequence (Q07002 whole entry): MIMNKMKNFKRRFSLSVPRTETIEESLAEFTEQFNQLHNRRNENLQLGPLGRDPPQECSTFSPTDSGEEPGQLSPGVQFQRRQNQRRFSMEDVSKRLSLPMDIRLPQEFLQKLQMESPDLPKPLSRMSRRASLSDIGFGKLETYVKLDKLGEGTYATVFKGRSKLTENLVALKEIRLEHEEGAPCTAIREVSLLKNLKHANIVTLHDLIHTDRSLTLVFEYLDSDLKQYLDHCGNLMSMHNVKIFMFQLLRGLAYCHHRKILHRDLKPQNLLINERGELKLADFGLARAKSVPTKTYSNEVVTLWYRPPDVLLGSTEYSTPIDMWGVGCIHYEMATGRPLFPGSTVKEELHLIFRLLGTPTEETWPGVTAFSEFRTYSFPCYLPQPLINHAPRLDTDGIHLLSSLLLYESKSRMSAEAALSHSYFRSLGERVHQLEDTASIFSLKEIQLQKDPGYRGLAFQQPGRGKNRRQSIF
Serine/threonine-protein kinase 10 (Homo sapiens), sequence (O94804 whole entry, looked up): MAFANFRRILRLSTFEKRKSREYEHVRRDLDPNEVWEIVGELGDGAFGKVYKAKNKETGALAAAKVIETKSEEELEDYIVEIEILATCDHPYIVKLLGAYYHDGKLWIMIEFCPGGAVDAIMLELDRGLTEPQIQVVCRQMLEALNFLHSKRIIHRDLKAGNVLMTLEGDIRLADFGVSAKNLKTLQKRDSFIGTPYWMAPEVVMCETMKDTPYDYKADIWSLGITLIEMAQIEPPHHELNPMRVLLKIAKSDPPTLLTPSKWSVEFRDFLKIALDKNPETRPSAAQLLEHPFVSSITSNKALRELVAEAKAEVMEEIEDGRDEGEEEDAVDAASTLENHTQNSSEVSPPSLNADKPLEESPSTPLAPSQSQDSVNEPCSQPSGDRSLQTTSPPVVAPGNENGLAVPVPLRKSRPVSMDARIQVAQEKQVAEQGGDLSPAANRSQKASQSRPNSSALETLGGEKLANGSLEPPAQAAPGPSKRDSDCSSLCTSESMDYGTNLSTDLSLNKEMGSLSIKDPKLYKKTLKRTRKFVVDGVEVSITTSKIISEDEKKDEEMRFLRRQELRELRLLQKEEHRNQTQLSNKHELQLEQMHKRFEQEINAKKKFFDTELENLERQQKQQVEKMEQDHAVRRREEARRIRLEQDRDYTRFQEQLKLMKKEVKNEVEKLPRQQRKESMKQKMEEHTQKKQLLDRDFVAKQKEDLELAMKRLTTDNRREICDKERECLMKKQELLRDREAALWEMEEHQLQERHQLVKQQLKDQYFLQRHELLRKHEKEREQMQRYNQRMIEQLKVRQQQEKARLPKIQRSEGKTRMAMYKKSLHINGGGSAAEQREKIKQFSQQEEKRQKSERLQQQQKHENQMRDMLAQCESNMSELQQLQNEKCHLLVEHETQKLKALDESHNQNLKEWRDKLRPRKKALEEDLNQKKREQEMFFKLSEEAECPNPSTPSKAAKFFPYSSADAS

Structure (SMILES) | inhibition [1] | inhibition [2] | inhibition [3] | inhibition [4] | inhibition [5] | inhibition [6]
CCN1CCN(Cc2ccc(NC(=O)c3ccc(C)c(/C=C/c4cnc5[nH]ccc5c4OC)c3)cc2C(F)(F)F)CC1 | > 90% | 60.7% | 21.3% | 6.6% | -7.3% | 10.1%
CCN1CCN(Cc2ccc(NC(=O)c3ccc(C)c(Oc4ccnc5[nH]ccc45)c3)cc2C(F)(F)F)CC1 | -4.2% | 71.7% | 56.6% | -5.6% | -1.1% | 10.3%
